Results reported in ChEMBL document CHEMBL1629663, “Postantibiotic effects of telavancin against 16 gram-positive organisms” (Antimicrob Agents Chemother, 2009).
In brackets after ≈: the same amount, converted by molar mass.

Tests used:
Staphylococcus aureus [1] = assay: Antimicrobial activity against vancomycin-susceptible-, methicillin-resistant Staphylococcus aureus 1306 by microdilution method; assay type: functional
Staphylococcus aureus [2] = assay: Antimicrobial activity against vancomycin-intermediate-, methicillin-resistant Staphylococcus aureus 1287 assessed as time required to induce post antibiotic sub-MIC effect at 0.4 times MIC […] by plate counting method; assay type: functional
Method in brief: (§1)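 PAE was first induced with 10× MIC for 1 h at 35°C (inoculum about 5 × 10^6 CFU/ml, Mueller-Hinton broth) and ended by 1:1,000 dilution. Cultures were then split and given 0.2, 0.3 or 0.4× MIC, with one tube left without drug. Viable counts were taken before exposure, after dilution, then every 2 h until McFarland no. 1 turbidity. Two separate experiments, each with a new inoculum.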

Streptococcus agalactiae = assay: Antimicrobial activity against Streptococcus agalactiae HMC 5 assessed as time required to induce post antibiotic sub-MIC effect at 0.4 times MIC […] by plate counting method; assay type: functional
Method in brief: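 Mueller-Hinton broth cultures of about 5 × 10^6 CFU/ml were pre-exposed to telavancin at 10× MIC for 1 h at 35°C, then diluted 1:1,000. Telavancin was re-added to final 0.2, 0.3 or 0.4× MIC, alongside a drug-free tube. Viable counts were taken before exposure, after dilution, then every 2 h until McFarland no. 1 turbidity. Duration comes from log10 CFU/ml-versus-time plots; two separate experiments with fresh inocula.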

Enterococcus faecalis [3] = assay: Antimicrobial activity against Enterococcus faecalis HMC 571 assessed as time required to induce post antibiotic sub-MIC effect at 0.4 times MIC […] by plate counting method; assay type: functional; method in brief: as §1
Staphylococcus aureus [4] = assay: Antimicrobial activity against vancomycin-resistant-, methicillin-resistant Staphylococcus aureus 510 by microdilution method; assay type: functional
Enterococcus faecium [5] = assay: Antimicrobial activity against Enterococcus faecium HMC 588 by microdilution method; assay type: functional
Staphylococcus aureus [6] = assay: Antimicrobial activity against vancomycin-susceptible-, methicillin-resistant Staphylococcus aureus 1130 assessed as post-antibiotic effect at 10 times MIC pre-exposed to Telavancin for 1 hr by plate counting method; assay type: functional
Method in brief: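 Direct colony suspensions (~5 × 10^6 CFU/ml) were exposed to 10× MIC for 1 h at 35°C with shaking in Mueller-Hinton broth, then diluted 1:1,000 to remove drug. Viable plate counts were taken before exposure, at 0 h, then every 2 h until turbidity reached McFarland 1. PAE = T − C, the time for counts to rise 1 log10 versus the unexposed control. Two separate experiments were run.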

Streptococcus pyogenes = assay: Antimicrobial activity against Streptococcus pyogenes HMC 414 assessed as post-antibiotic effect at 10 times MIC pre-exposed to Telavancin for 1 hr by plate counting method; assay type: functional
Method in brief: (§2)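 Organisms were suspended in Mueller-Hinton broth from overnight blood agar colonies at about 5 × 10^6 CFU/ml. Cultures were exposed to telavancin at 10× MIC for 1 h at 35°C in a shaking water bath, then diluted 1:1,000 to remove the drug, with an untreated growth control. Viable counts were taken before exposure, at 0 h, then every 2 h until McFarland no. 1 turbidity. PAE = T − C, the time to a 1 log10 rise. Two experiments.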

Enterococcus faecalis [7] = assay: Antimicrobial activity against Enterococcus faecalis HMC 571 assessed as post-antibiotic effect at 10 times MIC pre-exposed to Telavancin for 1 hr by plate counting method; assay type: functional; method in brief: as §2
Enterococcus faecium [8] = assay: Antimicrobial activity against Enterococcus faecium HMC 588 assessed as post-antibiotic effect at 10 times MIC pre-exposed to Telavancin for 1 hr by plate counting method; assay type: functional; method in brief: as §2
Staphylococcus aureus [9] = assay: Antimicrobial activity against vancomycin-susceptible-, methicillin-resistant Staphylococcus aureus 1307 assessed as time required to induce sub-MIC effect at 0.2 times MIC exposed for 2 hrs by plate counting method; assay type: functional
Method in brief: (§3)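 Sub-MIC effect: cultures not preexposed to drug were diluted and handled as in the PA-SME procedure in Mueller-Hinton broth with final 0.2, 0.3 or 0.4× MIC, plus a drug-free control. Viable plate counts were taken every 2 h until McFarland 1 turbidity. Duration was derived from growth curves. Two experiments were run, each with a new inoculum.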

Staphylococcus aureus [10] = assay: Antimicrobial activity against vancomycin-intermediate-, methicillin-resistant Staphylococcus aureus 555 assessed as time required to induce sub-MIC effect at 0.2 times MIC […] by plate counting method; assay type: functional
Method in brief: (§4)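 SME, viable plate count method: no prior drug exposure. About 5 × 10^6 CFU/ml in Mueller-Hinton broth at 35°C received 0.2, 0.3 or 0.4× MIC, alongside a drug-free tube. Counts were taken at the start, then every 2 h until McFarland no. 1 turbidity, as log10 CFU/ml against time. Two separate experiments, each with a new inoculum.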

Enterococcus faecalis [11] = assay: Antimicrobial activity against Enterococcus faecalis ATCC 29212 assessed as time required to induce sub-MIC effect at 0.2 times MIC exposed for 2 hrs by plate counting method; assay type: functional
Method in brief: (§5)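 Unexposed Mueller-Hinton broth cultures (about 5 × 10^6 CFU/ml, 35°C) were handled as in the PA-SME set but without the 10× MIC pre-exposure. They were diluted 1:1,000, then given telavancin at final 0.2, 0.3 or 0.4× MIC, with a drug-free control. Viable counts were taken every 2 h until McFarland no. 1 turbidity. Effect duration comes from log10 CFU/ml-time plots; two separate experiments with new inocula.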

Enterococcus faecium [12] = assay: Antimicrobial activity against Enterococcus faecium HMC 588 assessed as time required to induce sub-MIC effect at 0.2 times MIC exposed for 2 hrs by plate counting method; assay type: functional; method in brief: as §5
Staphylococcus aureus [13] = assay: Antimicrobial activity against vancomycin-susceptible-, methicillin-resistant Staphylococcus aureus ATCC 33591 assessed as time required to induce post antibiotic sub-MIC effect at 0.2 times MIC pre-exposed to Telavancin […] by plate counting method; assay type: functional
Method in brief: (§6)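 After 1 h preexposure to 10× MIC at 35°C and 1:1,000 dilution, cultures were split, and drug was re-added to final 0.2, 0.3 or 0.4× MIC, with a drug-free tube. Viable counts were taken every 2 h until McFarland 1 turbidity. Duration was derived from log10 CFU/ml versus time curves. Two experiments were run, each with a new inoculum.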

Staphylococcus aureus [14] = assay: Antimicrobial activity against vancomycin-susceptible-, methicillin-resistant Staphylococcus aureus 1307 assessed as time required to induce post antibiotic sub-MIC effect at 0.2 times MIC pre-exposed to Telavancin […] by plate counting method; assay type: functional; method in brief: as §6
Staphylococcus aureus [15] = assay: Antimicrobial activity against vancomycin-susceptible-, methicillin-resistant Staphylococcus aureus 1306 assessed as time required to induce post antibiotic sub-MIC effect at 0.3 times MIC […] by plate counting method; assay type: functional; method in brief: as §6
Staphylococcus aureus [16] = assay: Antimicrobial activity against vancomycin-intermediate-, methicillin-resistant Staphylococcus aureus 770 assessed as time required to induce post antibiotic sub-MIC effect at 0.3 times MIC […] by plate counting method; assay type: functional; method in brief: as §1
Staphylococcus aureus [17] = assay: Antimicrobial activity against vancomycin-susceptible-, methicillin-resistant Staphylococcus aureus 1306 assessed as time required to induce sub-MIC effect at 0.4 times MIC exposed for 2 hrs by plate counting method; assay type: functional; method in brief: as §3
Staphylococcus aureus [18] = assay: Antimicrobial activity against heterogenous vancomycin-intermediate-, methicillin-resistant Staphylococcus aureus 873 assessed as time required to induce sub-MIC effect at 0.4 times MIC […] by plate counting method; assay type: functional; method in brief: as §4
Staphylococcus aureus [19] = assay: Antimicrobial activity against vancomycin-resistant-, methicillin-resistant Staphylococcus aureus 510 assessed as time required to induce post antibiotic sub-MIC effect at 0.2 times MIC pre-exposed to Telavancin for 1 hr by plate counting method

CCCCCCCCCCNCCN[C@@]1(C)C[C@H](O[C@H]2[C@H](Oc3c4cc5cc3Oc3ccc(cc3Cl)[C@@H](O)[C@@H](NC(=O)[C@@H](CC(C)C)NC)C(=O)N[C@@H](CC(N)=O)C(=O)N[C@H]5C(=O)N[C@H]3C(=O)N[C@H](C(=O)N[C@H](C(=O)O)c5cc(O)c(CNCP(=O)(O)O)c(O)c5-c5cc3ccc5O)[C@H](O)c3ccc(c(Cl)c3)O4)O[C@H](CO)[C@@H](O)[C@@H]2O)O[C@@H](C)[C@H]1O [TELAVANCIN]
MIC (Staphylococcus aureus [1]): 0.12 µg/mL (≈ 0.0684 µM) | PAE (Staphylococcus aureus [2]): > 10 h | PAE (Streptococcus agalactiae): > 10.7 h | PAE (Enterococcus faecalis [3]): 10.6 h | MIC (Staphylococcus aureus [4]): 0.5 µg/mL (≈ 0.285 µM) | MIC (Enterococcus faecium [5]): 0.12 µg/mL (≈ 0.0684 µM) | PAE (Staphylococcus aureus [6]): 1.4 h | PAE (Streptococcus pyogenes): 6.1 h | PAE (Enterococcus faecalis [7]): 1.5 h | PAE (Enterococcus faecium [8]): 1.2 h | PAE (Staphylococcus aureus [9]): 1 h | PAE (Staphylococcus aureus [10]): 0.3 h | PAE (Enterococcus faecalis [11]): 0.7 h | PAE (Enterococcus faecium [12]): 1.2 h | PAE (Staphylococcus aureus [13]): 7.7 h | PAE (Staphylococcus aureus [14]): 6 h | PAE (Staphylococcus aureus [15]): 5.4 h | PAE (Staphylococcus aureus [16]): 6.3 h | PAE (Staphylococcus aureus [17]): 6 h | PAE (Staphylococcus aureus [18]): 1 h | PAE (Staphylococcus aureus [19]): 5.6 h
